What was measured:
Format in all cases: functional
UACC-257 = assay: Growth inhibition of human UACC257 cells at 10 uM after 48 hrs by coulter counting; conditions: UACC-257, 48 h, read-out: GI
In short: (§1)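 Single-dose screen in the NCI 60 human tumor cell line panel (nine subpanels). Compounds dissolved in DMSO and diluted in phosphate buffered saline, keeping final DMSO below 1%. Added in duplicate wells to cells at 6 × 10⁴ cells/ml. Controls held PBS and DMSO at matching dilutions. Incubated at 37 °C, humidified, 5% CO₂. Reported as percent growth of treated cells.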

UACC-62 = assay: Growth inhibition of human UACC62 cells at 10 uM after 48 hrs by coulter counting; conditions: UACC-62, 48 h, read-out: GI; in short: as §1
SF-539 = assay: Growth inhibition of human SF539 cells at 10 uM after 48 hrs by coulter counting; conditions: SF-539, 48 h, read-out: GI
In short: (§2)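 Single-dose primary screen across the full NCI 60-cell-line panel. Stocks were made in DMSO and diluted in PBS to a final DMSO below 1%. Cultures at 6 × 10⁴ cells/ml were run in duplicate wells alongside PBS/DMSO vehicle controls at 37 °C in humidified 5% CO₂. Data were expressed as percent growth of treated cells.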

CCRF-CEM = assay: Growth inhibition of human CCRF-CEM cells at 10 uM after 48 hrs by coulter counting; conditions: read-out: GI; in short: as §2
HL-60(TB) = assay: Growth inhibition of human HL-60(TB) cells at 10 uM after 48 hrs by coulter counting; conditions: HL-60, 48 h, read-out: GI
In short: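 Test compound was dissolved in DMSO and diluted in phosphate-buffered saline to a final DMSO level below 1%. Dilutions were plated in duplicate with cell culture at 6 × 10⁴ cells/ml. Vehicle controls held PBS and DMSO at matching dilutions. Incubation was at 37 °C, humidified, under 5% CO₂. Data were reported as percent growth of treated cells.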

K562 = assay: Growth inhibition of human K562 cells at 10 uM after 48 hrs by coulter counting; conditions: K562, 48 h, read-out: GI; in short: as §2
MOLT-4 = assay: Growth inhibition of human MOLT4 cells at 10 uM after 48 hrs by coulter counting; conditions: MOLT-4, 48 h, read-out: GI; in short: as §2
RPMI-8226 = assay: Growth inhibition of human RPMI8226 cells at 10 uM after 48 hrs by coulter counting; conditions: RPMI-8226, 48 h, read-out: GI; in short: as §2
A549 = assay: Growth inhibition of human A549 cells at 10 uM after 48 hrs by coulter counting; conditions: A549, 48 h, read-out: GI; in short: as §2
EKVX = assay: Growth inhibition of human EKVX cells at 10 uM after 48 hrs by coulter counting; conditions: read-out: GI; in short: as §2
HOP-62 = assay: Growth inhibition of human HOP62 cells at 10 uM after 48 hrs by coulter counting; conditions: HOP-62, 48 h, read-out: GI; in short: as §2
NCI-H226 = assay: Growth inhibition of human NCI-H226 cells at 10 uM after 48 hrs by coulter counting; conditions: NCI-H226, 48 h, read-out: GI; in short: as §2
NCI-H23 = assay: Growth inhibition of human NCI-H23 cells at 10 uM after 48 hrs by coulter counting; conditions: NCI-H23, 48 h, read-out: GI; in short: as §2
[1] = Growth inhibition of human NCI-322M cells at 10 uM after 48 hrs by coulter counting; conditions: read-out: GI; in short: as §2
NCI-H460 = assay: Growth inhibition of human NCI-H460 cells at 10 uM after 48 hrs by coulter counting; conditions: NCI-H460, 48 h, read-out: GI; in short: as §2
NCI-H522 = assay: Growth inhibition of human NCI-H522 cells at 10 uM after 48 hrs by coulter counting; conditions: NCI-H522, 48 h, read-out: GI; in short: as §2
HCT-116 = assay: Growth inhibition of human HCT116 cells at 10 uM after 48 hrs by coulter counting; conditions: HCT-116, 48 h, read-out: GI; in short: as §2
HCC 2998 = assay: Growth inhibition of human HCC2998 cells at 10 uM after 48 hrs by coulter counting; conditions: HCC 2998, 48 h, read-out: GI; in short: as §2
HT-29 = assay: Growth inhibition of human HT-29 cells at 10 uM after 48 hrs by coulter counting; conditions: HT-29, 48 h, read-out: GI; in short: as §2
KM12 = assay: Growth inhibition of human KM12 cells at 10 uM after 48 hrs by coulter counting; conditions: KM12, 48 h, read-out: GI; in short: as §2
SF-268 = assay: Growth inhibition of human SF268 cells at 10 uM after 48 hrs by coulter counting; conditions: SF-268, 48 h, read-out: GI; in short: as §2
SF-295 = assay: Growth inhibition of human SF295 cells at 10 uM after 48 hrs by coulter counting; conditions: SF-295, 48 h, read-out: GI; in short: as §2
SNB-19 = assay: Growth inhibition of human SNB19 cells at 10 uM after 48 hrs by coulter counting; conditions: SNB-19, 48 h, read-out: GI; in short: as §2
SNB-75 = assay: Growth inhibition of human SNB75 cells at 10 uM after 48 hrs by coulter counting; conditions: SNB-75, 48 h, read-out: GI; in short: as §2
U-251 = assay: Growth inhibition of human U251 cells at 10 uM after 48 hrs by coulter counting; conditions: U-251, 48 h, read-out: GI; in short: as §1
LOX IMVI = assay: Growth inhibition of human LOXIMVI cells at 10 uM after 48 hrs by coulter counting; conditions: read-out: GI; in short: as §2
M14 = assay: Growth inhibition of human M14 cells at 10 uM after 48 hrs by coulter counting; conditions: M14, 48 h, read-out: GI; in short: as §2
MDA-MB-435 = assay: Growth inhibition of human MDA-MB-435 cells at 10 uM after 48 hrs by coulter counting; conditions: MDA-MB-435, 48 h, read-out: GI; in short: as §2
SK-MEL-2 = assay: Growth inhibition of human SK-MEL-2 cells at 10 uM after 48 hrs by coulter counting; conditions: SK-MEL-2, 48 h, read-out: GI; in short: as §2
SK-MEL-28 = assay: Growth inhibition of human SK-MEL-28 cells at 10 uM after 48 hrs by coulter counting; conditions: SK-MEL-28, 48 h, read-out: GI; in short: as §2
SK-MEL-5 = assay: Growth inhibition of human SK-MEL-5 cells at 10 uM after 48 hrs by coulter counting; conditions: SK-MEL-5, 48 h, read-out: GI; in short: as §2
IGROV-1 = assay: Growth inhibition of human IGROV1 cells at 10 uM after 48 hrs by coulter counting; conditions: IGROV-1, 48 h, read-out: GI; in short: as §2
OVCAR-4 = assay: Growth inhibition of human OVCAR4 cells at 10 uM after 48 hrs by coulter counting; conditions: OVCAR-4, 48 h, read-out: GI; in short: as §2
NCI/ADR-RES = assay: Growth inhibition of human NCI/ADR-RES cells at 10 uM after 48 hrs by coulter counting; conditions: read-out: GI; in short: as §2
A498 = assay: Growth inhibition of human A498 cells at 10 uM after 48 hrs by coulter counting; conditions: A498, 48 h, read-out: GI; in short: as §2
ACHN = assay: Growth inhibition of human ACHN cells at 10 uM after 48 hrs by coulter counting; conditions: read-out: GI; in short: as §2
CAKI-1 = assay: Growth inhibition of human Caki1 cells at 10 uM after 48 hrs by coulter counting; conditions: CAKI-1, 48 h, read-out: GI; in short: as §2
UO-31 = assay: Growth inhibition of human UO31 cells at 10 uM after 48 hrs by coulter counting; conditions: UO-31, 48 h, read-out: GI; in short: as §1
DU-145 = assay: Growth inhibition of human DU145 cells at 10 uM after 48 hrs by coulter counting; conditions: DU-145, 48 h, read-out: GI; in short: as §2
MCF7 = assay: Growth inhibition of human MCF7 cells at 10 uM after 48 hrs by coulter counting; conditions: MCF7, 48 h, read-out: GI; in short: as §2
BT-549 = assay: Growth inhibition of human BT549 cells at 10 uM after 48 hrs by coulter counting; conditions: BT-549, 48 h, read-out: GI; in short: as §2
T47D = assay: Growth inhibition of human T47D cells at 10 uM after 48 hrs by coulter counting; conditions: read-out: GI; in short: as §1

Measured: inhibition of growth at 10 µM

COc1ccc(/C=C2\CCCC3=C2N=C2SC=CN2C3c2ccc(OC)cc2)cc1 (stereo not given)
14.4%: MOLT-4
15.4%: MDA-MB-435 | OVCAR-4
11.3%: CAKI-1
17.6%: HCT-116
12.5%: EKVX
21.6%: NCI-H226
32%: UO-31
18.8%: M14
21%: RPMI-8226
> 10%: all other assays above

C1=CN2C(=NC3=C(CCC/C3=C\c3cccs3)C2c2cccs2)S1 (stereo not given)
10.4%: SNB-75
28.7%: UO-31
13%: LOX IMVI
> 10%: all other assays above

COc1ccc(/C=C2\CCCC3=C2N=C2SC=C(C)N2C3c2ccc(OC)c(OC)c2)cc1OC (stereo not given)
10.5%: NCI-H226
11.4%: EKVX
not listed: HOP-62
> 10%: all other assays above

From ChEMBL document CHEMBL1926614, “Substituted thiazoles V. synthesis and antitumor activity of novel thiazolo[2,3-b]quinazoline and pyrido[4,3-d]thiazolo[3,2-a]pyrimidine analogues” (2012)
